Data set [1] has as its system dengue virus type 2. The experiment in a line: Antiviral activity against Dengue virus 2 TSV01 infected in AG129 mouse assessed as reduced viremia by 25 mg/kg, po BID for 3 days measured on day 4 by plaque assay. Format: functional. The method, boiled down: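 AG129 mice (lacking IFN-α/β and IFN-γ receptors) were inoculated i.p. with 2 × 10^6 PFU DENV-2 in 0.4 ml. Immediately afterwards, 0.2 ml compound in ethanol-PEG-D5W (10:30:60) was given by oral gavage twice daily for 3 days. Day-4 blood viremia was measured by plaque assay; 6 or 8 mice per group.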

For data set [2], the system named is dengue virus type 2. The experiment in a line: Antiviral activity against Dengue virus 2 NGC infected in human A549 cells by CFI assay. The data set is classed as functional, organism-based. The method, boiled down: (§1)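 CFI assay: A549 cells seeded 2 × 10^4/well, infected next day (MOI 0.3 for DENV-2) with compound-virus mixture for 1 h, then refed with compound-containing medium. On day 2 cells were methanol-fixed at 4°C and intracellular E protein detected by ELISA (4G2 primary, HRP anti-mouse secondary). EC50 is the average of two independent experiments.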

Data set [3] deals with dengue virus type 2. Description: Antiviral activity against Dengue virus 2 MY10340 infected in human A549 cells by CFI assay. The data set is classed as functional, organism-based. The method, boiled down: as §1
The test system of data set [4] is dengue virus type 2. Description: Antiviral activity against Dengue virus 2 NGC infected in human PBMC cells by plaque assay. Format: functional, organism-based.
Data set [5] deals with dengue virus type 1. Description: Antiviral activity against Dengue virus 1 MY10245 infected in human A549 cells by CFI assay. Format: functional, organism-based. The method, boiled down:
as §1

Data set [6] deals with dengue virus type 3. The experiment in a line: Antiviral activity against Dengue virus 3 MY22366 infected in human A549 cells by CFI assay. Format: functional, organism-based. The method, boiled down:
as §1

For data set [7], the system named is dengue virus type 4. The experiment in a line: Antiviral activity against Dengue virus 4 MY22713 infected in human A549 cells by CFI assay. The data set is classed as functional, organism-based. An outline of the steps: as §1
The nature of data set [8]: Clearance in Wistar rat at 5.9 mg/kg, iv by LC-MS-MS analysis. The data set is classed as ADME, organism-based. The arrangement: dose 5.9 mg/kg, route intravenous. As to conditions: in vivo. The method, boiled down: (§2)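 Female Wistar rats given 5.9 mg/kg i.v. in pH 3.5 HCl/citrate formulation. Serial blood from groups of three rats, 0.17–48 h. Heparinized plasma extracted with acetonitrile-methanol-acetic acid, LC-MS-MS quantification (LLOQ 9.2 ng/ml); noncompartmental analysis of mean profile.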

Data set [9] is described as follows: Cmax in CD-1 mouse at 25 mg/kg, po by LC-MS-MS analysis. The arrangement: dose 25 mg/kg, route oral. As to conditions: in vivo. The data set is classed as ADME, organism-based. An outline of the steps:
(§3)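 Female CD-1 mice dosed orally at 25 mg/kg, formulated at 2.5 mg/ml in 0.1 N HCl (1.5 equimolar), pH 3.5 with NaOH, topped off with 100 mM citrate pH 3.5. Blood taken from three animals per time point, 0.08–24 h. Plasma acetonitrile-methanol-acetic acid extract analysed by LC-MS-MS (LLOQ 9.2 ng/ml). Mean profile fitted noncompartmentally; F from dose-corrected p.o./i.v. AUC.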

Data set [10] is described as follows: Clearance in CD-1 mouse at 5 mg/kg, iv by LC-MS-MS analysis. More on the design: dose 5 mg/kg, route intravenous. Conditions: in vivo. Format: ADME, organism-based. An outline of the steps: (§4)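 Female CD-1 mice, single i.v. injection of 5 mg/kg (1 mg/ml) in pH 3.5 HCl/citrate formulation. Blood from three animals at 0.02–24 h; heparinized plasma extracted and quantified by LC-MS-MS (LLOQ 9.2 ng/ml). Noncompartmental analysis of the mean concentration-time profile.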

Data set [11] is described as follows: Oral bioavailability in Wistar rat at 24.8 mg/kg by LC-MS-MS analysis. The data set is classed as ADME, organism-based. As to conditions: in vivo. The method, boiled down:
(§5)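 Female Wistar rats, fasted overnight until 4 h post-dose, given 24.8 mg/kg orally in pH 3.5 HCl/citrate solution. Serial blood sampling from groups of three, 0.17–48 h. Plasma quantified by LC-MS-MS (LLOQ 9.2 ng/ml). Noncompartmental fit of mean profile; bioavailability from dose-corrected AUC ratio versus i.v.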

The subject of data set [12] is A549. The experiment in a line: Cytotoxicity against human A549 cells up to 25 uM after 48 hrs by MTT assay. The data set is classed as functional, cell-based. On the technique in general: Formazan colour is commonly taken as a measure of viable cells.
The nature of data set [13]: Half life in CD-1 mouse at 5 mg/kg, iv by LC-MS-MS analysis. The data set is classed as ADME, organism-based. The arrangement: dose 5 mg/kg, route intravenous. As to conditions: in vivo. An outline of the steps:
as §4

The test system of data set [14] is Rattus norvegicus. Description: AUC (0 to infinity) in Wistar rat at 24.8 mg/kg, po by LC-MS-MS analysis. Format: ADME, organism-based, Plasma. The arrangement: time infinity, dose 24.8 mg/kg, route oral. Conditions: in vivo. An outline of the steps:
as §5

Data set [15] in a line: Volume of distribution in CD-1 mouse at 5 mg/kg, iv by LC-MS-MS analysis. Conditions: in vivo. More on the design: dose 5 mg/kg, route intravenous. Format: ADME, organism-based. The method, boiled down: as §4
Data set [16] deals with A549. The experiment in a line: Cytotoxicity against human A549 cells up to 12.5 uM after 48 hrs by MTT assay. Format: functional, cell-based.
Data set [17] concerns A549. Description: Cytotoxicity against human A549 cells at >= 25 uM after 48 hrs by MTT assay. Format: cell-based. As to conditions: a549, 48 h.
Data set [18] deals with dengue virus type 2. Description: Antiviral activity against Dengue virus 2 NGC infected in human A549 cells after 2 days by CFI assay in presence of 40 mg/ml human serum albumin and 2 mg/ml alpha-1-acid glycoprotein. As to conditions: A549, 48 h. Format: functional, organism-based. The method, boiled down:
(§6)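 Modified CFI: A549 cells infected with DENV-2 New Guinea C (MOI 0.3) for 1 h without compound. Inoculum then replaced with medium containing compound dilutions plus the stated HSA and/or AGP. On day 2, cells methanol-fixed and intracellular E protein detected by ELISA (4G2 primary, HRP anti-mouse secondary); EC50 derived.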

Data set [19] is described as follows: Volume of distribution at steady state Wistar rat at 5.9 mg/kg, iv by LC-MS-MS analysis. Format: ADME, organism-based. The arrangement: dose 5.9 mg/kg, route intravenous. Conditions: in vivo, read-out: Vdss. The method, boiled down:
as §2

Data set [20] can be described thus: Oral bioavailability in CD-1 mouse at 25 mg/kg by LC-MS-MS analysis. The data set is classed as ADME, organism-based. Conditions: in vivo. The method, boiled down: as §3
A short description of data set [21]: Cmax in Wistar rat at 24.8 mg/kg, po by LC-MS-MS analysis. Format: ADME, organism-based. The arrangement: dose 24.8 mg/kg, route oral. Conditions: in vivo. The method, boiled down: as §5
In data set [22] the test system is dengue virus type 2. Description: Antiviral activity against Dengue virus 2 NGC infected in human A549 cells after 2 days by CFI assay in presence of 2 mg/ml alpha-1-acid glycoprotein. The data set is classed as functional, organism-based. Conditions: A549, 48 h. The method, boiled down: as §6
Data set [23] is described as follows: Tmax in Wistar rat at 24.8 mg/kg, po by LC-MS-MS analysis. Format: ADME, organism-based. The arrangement: dose 24.8 mg/kg, route oral. As to conditions: in vivo. The method, boiled down: as §5
Data set [24] has as its system dengue virus type 2. Description: Antiviral activity against Dengue virus 2 NGC infected in human A549 cells after 2 days by CFI assay in presence of 40 mg/ml human serum albumin. Format: functional, organism-based. Conditions: A549, 48 h. The method, boiled down:
as §6

Data set [25] in a line: Tmax in CD-1 mouse at 25 mg/kg, po by LC-MS-MS analysis. Format: ADME, organism-based. The arrangement: dose 25 mg/kg, route oral. As to conditions: in vivo. The method, boiled down:
as §3

A short description of data set [26]: Half life in Wistar rat at 5.9 mg/kg, iv by LC-MS-MS analysis. The data set is classed as ADME, organism-based. Conditions: in vivo. More on the design: dose 5.9 mg/kg, route intravenous. The method, boiled down: as §2
Data set [27] concerns Mus musculus. Description: AUC (0 to infinity) in CD-1 mouse at 25 mg/kg, po by LC-MS-MS analysis. The data set is classed as ADME, organism-based, Plasma. The arrangement: time infinity, dose 25 mg/kg, route oral. Conditions: in vivo. The method, boiled down: as §3

Results on two compounds are retold here after ChEMBL document CHEMBL1629704, “Inhibition of dengue virus by an ester prodrug of an adenosine analog” (Antimicrob Agents Chemother, 2010).

Turning to `C#C[C@@]1(O)[C@H](O)[C@@H](CO)O[C@H]1n1ccc2c(N)ncnc21`, the “fold change (FC)” value in data set [1] was 10. Further, the EC50 (in general, the concentration that produces a half-maximal response) turned out to be 1640 nM in data set [2]; 1120 nM in [3]; 580 nM in data set [4]; 2610 nM in [5]; 460 nM in data set [6]; 700 nM in data set [7].

Take `C#C[C@@]1(O)[C@H](O)[C@@H](CO)O[C@H]1n1cc(C(N)=O)c2c(N)ncnc21`: the clearance (commonly a measure of how efficiently the substance is removed, as volume per time) stood at 8.98 mL/min/kg in [8] and 21.9 mL/min/kg in data set [10]. The EC50 came to 2610 nM in data set [2]; 1620 nM in data set [3]; 5000 nM in data set [4]; 2270 nM in [5]; 4640 nM in [18]; 1940 nM in data set [6]. In addition, the half-maximal effective concentration (EC50) was determined as 6990 nM in data set [7], 2520 nM in data set [22] and 4760 nM in data set [24]. The Cmax in [9] and in data set [21] was 270 nM each time. The values for the bioavailability in data set [11] and in data set [20] were 2% and 1%, respectively. The Activity result in data set [12] was “Not toxic”; in data set [16], “Not toxic”; in data set [17], “Non-toxic”. The figures for the half-life in data set [13] and in data set [26] were 1.31 h and 8.33 h, respectively. In addition, the AUC (as a rule, the area under the concentration-time curve, a measure of exposure) in data set [14] came out at 3.15 µM·h; in data set [27] it was 0.42 µM·h. Besides, the Vd in [15] was 0.26 L/kg; in data set [19] it was 2.71 L/kg. Moreover, the Tmax – broadly, the time from dosing to the highest level – in data set [23] was 0.17 h; in data set [25] it was 1 h.
